The test system of data set [1] is MDA-MB-231. As to the kind of experiment: Cytotoxicity against human MDA-MB-231 cells measured after 48 hrs by resazurin dye based fluorescence assay. Type of data set: functional, cell-based. The following applies: MDA-MB-231, 48 h. In outline:
(§1)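 MDA-MB-231 cells in Leibovitz-L15 with 10% FBS, 10^4 cells/well, were allowed to adhere for 24 h at 37 °C. They were then exposed to a halving serial dilution from 250 to 0.98 μM (DMSO ≤0.5% final). Next came 10% resazurin for 4 h at 37 °C, with fluorescence read at λex 540 and λem […] nm. Assays used six technical replicates across three experiments. Results were expressed as % cell death, and IC50 was taken from regression (four-parameter logistic).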
A general note: Resazurin is reduced to fluorescent resorufin, in cell work by metabolically active cells.

The nature of data set [2]: Drug internalization in human MDA-MB-231 cells assessed as uptake in cellular perimeter at 5 uM measured after 30 mins by CellMask Deep Red plasma membrane/MitoTracker Red FM/Hoechst staining based fluorescence microscopy. The data set is classed as ADME, cell-based. The settings on record: mda-mb-231, 0.5 h. In outline: (§2)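 Cells (1.9 × 10^4/well) adhered for 24 h and were then given 5 μM compound, in duplicate at 37 °C, alongside untreated controls. They were stained with CellMask Deep Red, MitoTracker Red FM and Hoechst for 30 min at RT, then fixed in 4% PFA. Epifluorescence high-content imaging at 40× used a FITC filter with 488 nm excitation. The untreated autofluorescence mean set the threshold, and green area per cell was quantified in μm2.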

A short description of data set [3]: Drug internalization in human MDA-MB-231 cells assessed as appearance of small blebs colocalization with mitochondria at 5 uM measured after 1 hr by DAPI/FITC/TxRed/Cy5 staining based confocal microscopy. The following applies: mda-mb-231, 1 h. Type of data set: ADME. The method in brief:
(§3)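 Preparation was the same: 5 μM treatment at 37 °C in duplicate, then staining with CellMask Deep Red, MitoTracker Red FM and Hoechst, and 4% PFA fixation. Confocal Airyscan imaging at 40× used a 1 AU pinhole with gated channels: DAPI 410–508, FITC 493–571, TxRed 548–620 and Cy5 638–759 nm. Z-stacks gave orthogonal views, thresholded against untreated cells. Pearson's coefficient was calculated between the FITC and TxRed channels.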

The nature of data set [4]: Drug internalization in human MDA-MB-231 cells assessed as increase in fluorescence at 5 uM measured after 1 hr by CellMask Deep Red plasma membrane/MitoTracker Red FM/Hoechst staining based fluorescence microscopy. Type of data set: ADME, cell-based. The following applies: mda-mb-231, 1 h. The method in brief: as §2
A short description of data set [5]: Drug internalization in human MDA-MB-231 cell mitochondria assessed as appearance of green fluorescence throughout the cell at 5 uM measured after 2 hrs by DAPI/FITC/TxRed/Cy5 staining based confocal microscopy. Type of data set: ADME. The settings on record: mda-mb-231, 2 h. The method in brief: as §3
The subject of data set [6] is MDA-MB-231. As to the kind of experiment: Cytotoxicity against human MDA-MB-231 cells measured after 24 hrs by resazurin dye based fluorescence assay. Type of data set: functional, cell-based. The following applies: MDA-MB-231, 24 h. In outline:
as §1

Data set [7] is described as follows: Drug internalization in human MDA-MB-231 cells assessed as interaction with mitochondria at 5 uM measured after 30 mins by DAPI/FITC/TxRed/Cy5 staining based confocal microscopy. The following applies: mda-mb-231, 0.5 h. Type of data set: ADME. The method in brief:
as §3

Data set [8] in a line: Drug internalization in human MDA-MB-231 cells assessed as intracellular uptake at 5 uM measured after 30 mins by CellMask Deep Red plasma membrane/MitoTracker Red FM/Hoechst staining based fluorescence microscopy. Type of data set: ADME, cell-based. The settings on record: mda-mb-231, 0.5 h. In outline: as §2
Data set [9] can be described thus: Drug internalization in human MDA-MB-231 cells assessed as appearance of diffuse layer of green fluorescence with small clusters inside the cell at 5 uM measured after 30 mins by DAPI/FITC/TxRed/Cy5 staining based confocal microscopy. The data set is classed as ADME. The following applies: mda-mb-231, 0.5 h. The method in brief: as §3
Data set [10] is described as follows: Drug internalization in human MDA-MB-231 cell mitochondria assessed as appearance of more clustered green fluorescence at 5 uM measured after 2 hrs by DAPI/FITC/TxRed/Cy5 staining based confocal microscopy. The data set is classed as ADME. The following applies: mda-mb-231, 2 h. The method in brief: as §3
Data set [11] in a line: Drug internalization in human MDA-MB-231 cells assessed as increase in fluorescence at 5 uM measured after 30 mins by CellMask Deep Red plasma membrane/MitoTracker Red FM/Hoechst staining based fluorescence microscopy. Type of data set: ADME, cell-based. The following applies: mda-mb-231, 0.5 h. In outline: as §2
The subject of data set [12] is MDA-MB-231. Description: Cytotoxicity against human MDA-MB-231 cells measured after 48 hrs by MTT assay. Type of data set: functional, cell-based. The settings on record: MDA-MB-231, 48 h. (Tetrazolium dyes change colour on reduction, which living cells bring about.)
The nature of data set [13]: Potency index, ratio of Met10G IC50 to test compound IC50 for cytotoxicity against human MDA-MB-231 cells after 48 hrs. The data set is classed as functional.
The nature of data set [14]: Potency index, ratio of Met10G IC50 to test compound IC50 for cytotoxicity against human MDA-MB-231 cells after 24 hrs. Type of data set: functional.

Bounds are passed on as bounds.

One may read the IC50 as the concentration at which inhibition is half-maximal. High values mean a need for much substance, low ones inhibition by little substance.

Regarding `COc1cc(Cl)ccc1OCCCCc1cn(CCCNC(=O)c2cc3ccc(O)cc3oc2=O)nn1`, the IC50 came out at 103 µM in [1] and 116 µM in data set [6]. Moreover, the Drug uptake result was “Active” in [2]; “Active” in data set [3]; “Not_active” in data set [4]; “Active” in [5]; “Active” in data set [7]; “Active” in [8]. The Drug uptake result in data set [9], in data set [10] and in [11] was “Active” each time.

Take `CCCCCCCCC[C@H](O)CC(=O)CCc1ccc(O)c(OC)c1`: the IC50 in [12] was found to be 12.1 µM.

Turning to `CCCCCCCCC[C@H](O)CC(=O)CCc1ccc(OCCCCc2cn(CCCNC(=O)c3cc4ccc(O)cc4oc3=O)nn2)c(OC)c1`, the figures for the IC50 in [1] and in data set [6] were 2.3 µM and 19.1 µM, respectively. Moreover, the Drug uptake result in data set [2], in data set [3], in data set [4], in data set [5], in data set [7] and in data set [8] was “Active” throughout. The Drug uptake result in data set [9], in data set [10] and in [11] was “Active” each time. Further, the “Ratio IC50” value in data set [13] was “<=10”; in data set [14], 2.

As for `CCCCCCCCCC(O)CC(=O)CCc1ccc(OC)c(OC)c1` (stereo unspecified), the 50% inhibitory concentration (IC50) in data set [1] came out at 26.9 µM; in data set [6], 45.6 µM. Further, the Drug uptake result in [2] is reported as “Active”; in [3], “Active”; in [4], “Not_active”; in [5], “Active”; in data set [7], “Active”; in data set [8] it was “Active”. Further, the Drug uptake result in [9], in data set [10] and in data set [11] was “Active” in each case.
